The term MIC denotes the least concentration at which growth counts as inhibited.

For assay [1], the system named is Klebsiella pneumoniae. Put plainly: Antimicrobial activity against Klebsiella pneumoniae NCIM 2957 at 10 ug/ml after 24 hrs by agar diffusion method. Format: functional. Conditions: NCIM 2957, 24 h, read-out: IZ. Put shortly:
(§1)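 Agar well diffusion on Mueller Hinton agar. Plates were seeded with bacterial suspension in sterile 0.85% saline at 10⁵ cfu/mL. Compound dilutions in 1% DMSO went into 6 mm wells, with DMSO alone as control. Plates were incubated 24 h at 37 ± 0.5 °C, and the zone of inhibition was measured in mm.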
On the technique in general: Agar diffusion results depend on both activity and mobility in agar.

Assay [2] concerns Trichoderma viride. The assay can be described thus: Antimicrobial activity against Trichoderma viride MTCC 167 at 30 ug/ml after 48 hrs by agar diffusion method. It counts as functional, organism-based. A digest of the protocol: (§2)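 Agar well diffusion on Sabouraud dextrose agar. Plates were spread with fungal spore suspension in sterile distilled water adjusted to 10⁶ cfu/mL. Compound dilutions in 1% DMSO went into 6 mm wells, with DMSO alone as control. Plates were incubated 48 h at 28 ± 0.2 °C, and the inhibition zone was read in mm.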

The test system of assay [3] is Serratia marcescens. The assay can be described thus: Antimicrobial activity against Serratia marcescens MTCC 86 at 10 ug/ml after 24 hrs by agar diffusion method. It counts as functional. As to conditions: MTCC 86, 24 h, read-out: IZ. Put shortly: as §1
The subject of assay [4] is Aspergillus niger. Put plainly: Antimicrobial activity against Aspergillus niger MTCC 1781 at 30 ug/ml after 48 hrs by agar diffusion method. It counts as functional, organism-based. A digest of the protocol:
as §2

The subject of assay [5] is Pseudomonas aeruginosa. Put plainly: Antimicrobial activity against Pseudomonas aeruginosa MTCC 2488 at 10 ug/ml after 24 hrs by agar diffusion method. As to conditions: MTCC 2488, 24 h, read-out: IZ. It counts as functional. Put shortly: as §1
The subject of assay [6] is Aspergillus flavus. The assay can be described thus: Antimicrobial activity against Aspergillus flavus MTCC 2501 at 30 ug/ml after 48 hrs by agar diffusion method. It counts as functional, organism-based. A digest of the protocol: as §2
The subject of assay [7] is Staphylococcus aureus. The assay can be described thus: Antimicrobial activity against Staphylococcus aureus MTCC 96 at 10 ug/ml after 24 hrs by agar diffusion method. As to conditions: MTCC 96, 24 h, read-out: IZ. Format: functional. Put shortly: as §1
The subject of assay [8] is Candida albicans. Put plainly: Antimicrobial activity against Candida albicans MTCC 227 at 30 ug/ml after 48 hrs by agar diffusion method. Format: functional, organism-based. A digest of the protocol:
as §2

The subject of assay [9] is Penicillium chrysogenum. Put plainly: Antimicrobial activity against Penicillium chrysogenum MTCC 1996 at 30 ug/ml after 48 hrs by agar diffusion method. Format: functional, organism-based. A digest of the protocol:
as §2

For assay [10], the system named is Priestia megaterium. The assay can be described thus: Antimicrobial activity against Bacillus megaterium MTCC 1684 at 10 ug/ml after 24 hrs by agar diffusion method. It counts as functional. Conditions: MTCC 1684, 24 h, read-out: IZ. Put shortly:
as §1

Assay [11] relates to Bacillus subtilis. Put plainly: Antimicrobial activity against Bacillus subtilis MTCC 1789 at 10 ug/ml after 24 hrs by agar diffusion method. As to conditions: MTCC 1789, 24 h, read-out: IZ. It counts as functional. A digest of the protocol: as §1
Assay [12] deals with Proteus vulgaris. Put plainly: Antimicrobial activity against Proteus vulgaris MTCC 1771 at 10 ug/ml after 24 hrs by agar diffusion method. Format: functional. As to conditions: MTCC 1771, 24 h, read-out: IZ. Put shortly: as §1
Assay [13] relates to Staphylococcus aureus. Put plainly: Antimicrobial activity against Staphylococcus aureus MTCC 96 after 24 hrs. Format: functional. Conditions: MTCC 96, 24 h. A digest of the protocol: (§3)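 Agar well diffusion on Mueller Hinton agar seeded with 0.1 mL of a 10⁵ cfu/mL bacterial suspension in 0.85% sterile saline. 6 mm wells received 0.1 mL of each compound dilution in DMSO (1% DMSO; DMSO alone as control). Plates were incubated 24 h at 37 ± 0.5 °C. Read-out was zone of inhibition in mm. MIC was taken as the lowest concentration giving complete growth inhibition.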

Assay [14] concerns Penicillium chrysogenum. Put plainly: Antimicrobial activity against Penicillium chrysogenum MTCC 1996 after 48 hrs. Format: functional. Conditions: MTCC 1996, 48 h. Put shortly: (§4)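 Fungal spore suspensions in sterile distilled water were adjusted to 10⁶ cfu/mL, and 0.1 mL was spread on Sabouraud dextrose agar. 6 mm wells were filled with 0.1 mL of compound dilution in DMSO (1% DMSO; DMSO-only control). Plates were incubated 48 h at 28 ± 0.2 °C, and inhibition zones were measured in mm. MIC was the lowest concentration completely inhibiting growth.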

Assay [15] concerns Klebsiella pneumoniae. Put plainly: Antimicrobial activity against Klebsiella pneumoniae NCIM 2957 at MIC after 24 hrs by agar diffusion method. Format: functional. Put shortly: as §3
Assay [16] has as its system Aspergillus niger. The assay can be described thus: Antimicrobial activity against Aspergillus niger MTCC 1781 after 48 hrs. It counts as functional. As to conditions: MTCC 1781, 48 h. A digest of the protocol:
as §4

Assay [17] concerns Klebsiella pneumoniae. The assay can be described thus: Antimicrobial activity against Klebsiella pneumoniae NCIM 2957 after 24 hrs. Format: functional. As to conditions: NCIM 2957, 24 h. A digest of the protocol: as §3
The test system of assay [18] is Proteus vulgaris. The assay can be described thus: Antimicrobial activity against Proteus vulgaris MTCC 1771 at MIC after 24 hrs by agar diffusion method. It counts as functional. Put shortly:
as §3

Assay [19] relates to Trichoderma viride. Put plainly: Antimicrobial activity against Trichoderma viride MTCC 167 at MIC after 48 hrs by agar diffusion method. Format: functional. Put shortly:
as §4

For assay [20], the system named is Escherichia coli. The assay can be described thus: Antimicrobial activity against Escherichia coli MTCC 1650 at MIC after 24 hrs by agar diffusion method. Format: functional. A digest of the protocol: as §3
Assay [21] concerns Aspergillus flavus. Put plainly: Antimicrobial activity against Aspergillus flavus MTCC 2501 at MIC after 48 hrs by agar diffusion method. Format: functional. A digest of the protocol: as §4
In assay [22] the test system is Serratia marcescens. The assay can be described thus: Antimicrobial activity against Serratia marcescens MTCC 86 after 24 hrs. It counts as functional. As to conditions: MTCC 86, 24 h. Put shortly: as §3
Assay [23] has as its system Aspergillus flavus. The assay can be described thus: Antimicrobial activity against Aspergillus flavus MTCC 2501 after 48 hrs. It counts as functional. As to conditions: MTCC 2501, 48 h. A digest of the protocol:
as §4

In assay [24] the test system is Proteus vulgaris. Put plainly: Antimicrobial activity against Proteus vulgaris MTCC 1771 after 24 hrs. It counts as functional. As to conditions: MTCC 1771, 24 h. Put shortly:
as §3

In assay [25] the test system is Bacillus subtilis. Put plainly: Antimicrobial activity against Bacillus subtilis MTCC 1789 after 24 hrs. Format: functional. Conditions: MTCC 1789, 24 h. A digest of the protocol: as §3
Assay [26] has as its system Priestia megaterium. Put plainly: Antimicrobial activity against Bacillus megaterium MTCC 1684 at MIC after 24 hrs by agar diffusion method. Format: functional. A digest of the protocol: as §3
For assay [27], the system named is Trichoderma viride. Put plainly: Antimicrobial activity against Trichoderma viride MTCC 167 after 48 hrs. It counts as functional. As to conditions: MTCC 167, 48 h. A digest of the protocol:
as §4

The test system of assay [28] is Escherichia coli. Put plainly: Antimicrobial activity against Escherichia coli MTCC 1650 after 24 hrs. As to conditions: MTCC 1650, 24 h. It counts as functional. A digest of the protocol:
as §3

In assay [29] the test system is Pseudomonas aeruginosa. The assay can be described thus: Antimicrobial activity against Pseudomonas aeruginosa MTCC 2488 after 24 hrs. Format: functional. As to conditions: MTCC 2488, 24 h. Put shortly:
as §3

Assay [30] deals with Candida albicans. Put plainly: Antimicrobial activity against Candida albicans MTCC 227 at MIC after 48 hrs by agar diffusion method. It counts as functional. Put shortly:
as §4

The test system of assay [31] is Staphylococcus aureus. The assay can be described thus: Antimicrobial activity against Staphylococcus aureus MTCC 96 at MIC after 24 hrs by agar diffusion method. Format: functional. Put shortly:
as §3

Assay [32] deals with Bacillus subtilis. Put plainly: Antimicrobial activity against Bacillus subtilis MTCC 1789 at MIC after 24 hrs by agar diffusion method. It counts as functional. A digest of the protocol: as §3
Assay [33] has as its system Priestia megaterium. The assay can be described thus: Antimicrobial activity against Bacillus megaterium MTCC 1684 after 24 hrs. As to conditions: MTCC 1684, 24 h. Format: functional. Put shortly: as §3
Assay [34] deals with Penicillium chrysogenum. Put plainly: Antimicrobial activity against Penicillium chrysogenum MTCC 1996 at MIC after 48 hrs by agar diffusion method. Format: functional. A digest of the protocol: as §4
Assay [35] has as its system Serratia marcescens. The assay can be described thus: Antimicrobial activity against Serratia marcescens MTCC 86 at MIC after 24 hrs by agar diffusion method. Format: functional. A digest of the protocol:
as §3

The test system of assay [36] is Candida albicans. Put plainly: Antimicrobial activity against Candida albicans MTCC 227 after 48 hrs. As to conditions: MTCC 227, 48 h. It counts as functional. Put shortly: as §4
For assay [37], the system named is Aspergillus niger. Put plainly: Antimicrobial activity against Aspergillus niger MTCC 1781 at MIC after 48 hrs by agar diffusion method. Format: functional. A digest of the protocol:
as §4

In brackets after ≈: the same amount, converted by molar mass. Activity calls are given as the source filed them. The rule behind the calls is not given here.

With `CN(C)[C@@H]1C(O)=C(C(N)=O)C(=O)[C@@]2(O)C(O)=C3C(=O)c4c(O)cccc4[C@@](C)(O)[C@H]3C[C@@H]12` [TETRACYCLINE], the zone of inhibition at 10 µg/mL in assay [1] is 17 mm; in assay [3] it was 15 mm; in [5], 32 mm; in assay [7] it was 25 mm; in assay [10], 27 mm; in [11], 20 mm. The zone of inhibition at 10 µg/mL in [12] was 20 mm. The “inhibition zone (IZ)” value in assay [2], in assay [4], in assay [6], in [8] and in assay [9] was “inactive” in each case.
Turning to `Nc1n[nH]c2nc3scc(-c4cc(Cl)cc(Br)c4O)n3c(=O)c12`, the MIC stood at 50 µg/mL (≈ 121 µM) in [13]; 250 µg/mL (≈ 606 µM) in assay [14]; 250 µg/mL (≈ 606 µM) in assay [16]; 50 µg/mL (≈ 121 µM) in assay [17]; 50 µg/mL (≈ 121 µM) in assay [22]; 250 µg/mL (≈ 606 µM) in assay [23]. Moreover, the MIC in assay [24] was determined as 50 µg/mL (≈ 121 µM); in assay [25], 50 µg/mL (≈ 121 µM); in assay [27] it was 250 µg/mL (≈ 606 µM); in assay [28], 50 µg/mL (≈ 121 µM); in assay [29], 50 µg/mL (≈ 121 µM); in assay [33], 50 µg/mL (≈ 121 µM). This molecule returned an MIC in assay [36] of 250 µg/mL (≈ 606 µM). In addition, the “inhibition zone (IZ)” value is 9 mm in assay [15]; 26 mm in assay [19]; 11 mm in [20]; 11 mm in [21]; 16 mm in assay [30]; 16 mm in assay [31]. Besides, the “inhibition zone (IZ)” value in [34] worked out at 28 mm; in assay [35] it was 15 mm. The “inhibition zone (IZ)” value in [18], in [26], in assay [32] and in [37] was “inactive” each time.
Consider `Nc1n[nH]c2nc3scc(-c4ccc([N+](=O)[O-])cc4)n3c(=O)c12`, for which the MIC in assay [13] was 50 µg/mL (≈ 152 µM); in [14] it was 250 µg/mL (≈ 761 µM); in assay [16] it was 250 µg/mL (≈ 761 µM); in assay [17], 50 µg/mL (≈ 152 µM); in assay [22], 50 µg/mL (≈ 152 µM); in assay [23] it was 250 µg/mL (≈ 761 µM). Besides, the MIC stood at 50 µg/mL (≈ 152 µM) in [24]; 50 µg/mL (≈ 152 µM) in assay [25]; 250 µg/mL (≈ 761 µM) in [27]; 50 µg/mL (≈ 152 µM) in assay [28]; 50 µg/mL (≈ 152 µM) in assay [29]; 50 µg/mL (≈ 152 µM) in [33]. In addition, the MIC in assay [36] amounted to 250 µg/mL (≈ 761 µM). Further, the “inhibition zone (IZ)” value in [15] is recorded as 13 mm; in assay [19], 29 mm; in assay [20], 10 mm; in [21], 16 mm; in assay [30], 21 mm; in assay [31], 31 mm. Moreover, the “inhibition zone (IZ)” value in assay [34] was 32 mm; in [35], 16 mm. Further, the “inhibition zone (IZ)” value in [18], in [26], in assay [32] and in [37] was “inactive” each time.

For the origin of these results see ChEMBL document CHEMBL1157032, “Synthesis and antimicrobial activity of novel pyrazolo[3,4-d]pyrimidin derivatives” (2010).
